“Also recorded” adds a separate entry of the source.
Legend:
[1] = tested on: BAF-mediated transcriptional repression (Bmi1-luciferase reporter cell line); assay: Bmi1-luciferase reporter assay in mouse ESCs; assay type: cell-based; conditions: for activity in the Bmi1 luciferase reporter assays (in words): follow up library
How it was run: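 Mouse ESC Bmi1-luciferase reporter line: 10,000 cells per 384-well in ESC medium, 24 h at 37 °C/5% CO2, then compound added by 100 nL pin transfer alongside a positive control. Each concentration in triplicate; DMSO tolerated to 0.5%. After 24 h treatment, equilibrated 10 min at room temperature, SteadyGlo added for 10 min, luminescence read. EC50 derived.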

[2] = tested on: BAF target genes p21 and c-MYC; assay: Biomarker mRNA expression of BAF target genes in CD4+ T cells; assay type: cell-based, human
How it was run: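 Human CD4+ T cells, healthy donors: three donors isolated by Ficoll and RosetteSep negative selection, treated in duplicate with 3 µM test compound or DMSO for 16 h. HIV+ patient cells: frozen PBMCs rested overnight, CD4+ enriched twice, rested 6 h, 3 million cells treated with 10 µM compound or DMSO. TRIreagent RNA, random-primed cDNA; p21 and c-MYC mRNA vs control; Student's t test.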

latent HIV-1 [3] = assay: Second ex vivo model of HIV-1 latency; assay type: cell-based; conditions: 24 h
How it was run: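 Healthy-donor CD4+ T cells were polarized for 3 days with 10 ng/ml TGF-β, 1 µg/ml α-IL-4 and αCD3/CD28 beads (1:1). Beads removed, then 4 days in 30 IU/ml rIL-2. Spin-infected 90 min at 1200 g, then kept in rIL-2 plus 5 µM saquinavir. Seven days post-infection, treated 24 h with increasing concentrations plus 30 µM raltegravir. Luciferase RLU normalized to total protein.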

[4] = tested on: human primary CD4+ T cells; assay: T cell activation markers CD25 and CD69; assay type: cell-based; conditions: 24 and 72 hours, two healthy donors
latent HIV-1 [5] = assay: Latency reversal in CD4+ T cells from aviremic HIV-1 infected patients; assay type: cell-based
[6] = tested on: nucleosome occupancy at the HIV-1 5'-LTR; assay: FAIRE assay in J-Lat 11.1; assay type: cell-based; conditions: J-Lat 11.1, overnight treatment
latent HIV-1 [7] = assay: Ex vivo primary CD4+ T cell model of HIV-1 latency; assay type: cell-based; conditions: 24 h treatment
How it was run: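 Healthy-donor CD4+ T cells (buffy coat, Ficoll, RosetteSep negative selection) were spin-infected 24 h after isolation with HXB2 Env-pseudotyped pNL4.3.Luc.R-E- (1200 g, 2 h). After 18 h, cells were washed and cultured with 5 µM saquinavir. Three days later, treated 24 h with 30 µM raltegravir present. Luciferase read-out normalized to total protein, expressed as fold over untreated; Bliss score for combinations.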

latent HIV-1 [8] = assay: HIV latency reversal activity of the thiophene hit; assay type: cell-based
ARID1A = assay: Biotin pulldown from ESC lysates, ARID1A; assay type: binding, mouse; conditions: 200 µM soluble compound, pulldown with CAM 2–56
How it was run: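 Beads incubated 2 h with cell lysates pre-incubated with DMSO or 200 µM soluble competitor. Beads washed once, boiled in SDS loading buffer, and bound proteins detected by immunoblot.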

wild type ESCs = assay: Viability of wild type ESCs; assay type: cell-based, mouse; conditions: up to 30 µM, 72 h
How it was run: (§1)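 2000 cells/well in 384-well plates, pre-incubated 24 h at 37 °C, 5% CO2. Compound added by pin transfer; mitoxantrone (10 µM final) as cytotoxic positive control. Incubated 72 h, equilibrated 15 min to room temperature. CellTiter-Glo diluted 1:1 with PBS (pH 7.4) added, luminescence read. Run at eight doses as a viability counter-screen.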

HepG2 cells = assay: Viability assay HepG2; assay type: cell-based, human; conditions: 72 h
How it was run: as §1

[9] = tested on: BAF target genes (Bmi1, Ring1, Fgf4); conditions: 30 µM, 18 h
[10] = tested on: latent HIV-1 provirus in J-Lat cells; assay: J-Lat T-cell line models of HIV-1 latency; assay type: cell-based; conditions: 48 h; higher concentrations than in primary cells
A549 cells = assay: Viability assay A549; assay type: cell-based, human; conditions: 72 h
How it was run: as §1

HEK293T cells = assay: Viability assay HEK293T; assay type: cell-based, human; conditions: 72 h
How it was run: as §1

[11] = CD4+ T cells of three patients, 10 µM

SMILES: CO[C@H]1CN(C)C(=O)c2cc(NC(=O)OC(C)C)ccc2OC[C@H](C)N(Cc2ccc(-c3ccccn3)cc2)C[C@@H]1C [BRD-K80443127]
- activity in the Bmi1 luciferase reporter assays (in words) [1]: high activity
- differential expression of c-MYC and p21 ([2]; CD4+ T cells of healthy donors, 3 µM, 16 hours): consistent with BAF inhibition
- C-MYC transcripts levels [2, 11]: significant decrease
- p21 transcripts levels [2, 11]: significant decrease
- activation in second ex vivo model of HIV-1 latency (latent HIV-1 [3]): activation was confirmed
- effect on CD25 and CD69 expression (T cell activation) [4]: no effect
- potentiation of prostratin activity (latent HIV-1 [5]; all three patients): significant potentiation
- cell associated HIV mRNA after ex vivo treatment alone (latent HIV-1 [5]; in one patient): significant increase
- POL copies when co-treated with prostratin (latent HIV-1 [5]; patient 2 and 3, 10 µM with 200 nM prostratin, 24 h): significant increase
- cell associated HIV-1 POL after treatment alone (latent HIV-1 [5]; patient 2 and 3, 10 µM, 24 h): did not result in a significant increase
- chromatin accessibility at the Nuc-1 position of the 5' LTR [6]: increased chromatin accessibility
- transcription of latent HIV-1 in ex vivo infected primary CD4+ T cells (latent HIV-1 [7]): slightly higher activity at low concentrations; also recorded: triggered HIV transcription

SMILES: CCC(CC)Nc1c(Nc2ccc3c(c2)C(=O)N(C)C[C@H](OC)[C@@H](C)CN(Cc2ccc(-c4ccccn4)cc2)[C@@H](C)CO3)c(=O)c1=O [BRD-K04244835]
- activity in the Bmi1 luciferase reporter assays (in words) [1]: low/no activity

SMILES: CO[C@H]1CN(C)C(=O)c2cc(NC(=O)NC(C)C)ccc2OC[C@H](C)N(Cc2ccccc2)C[C@@H]1C [BRD-K13648511]
- activity in the Bmi1 luciferase reporter assays (in words) [1]: low/no activity

SMILES: C=CCNc1nc(NCc2cccc(OC)c2)c2sc(-c3ccccc3)cc2n1 [MLS003122856]
- HIV latency reversal activity (latent HIV-1 [8]): only moderate HIV latency reversal activity

SMILES: CO[C@H]1CN(C)C(=O)c2cc(N)ccc2OC[C@H](C)N(Cc2ccc(-c3ccccn3)cc2)C[C@@H]1C [BRD-K25923209]
- activity in the Bmi1 luciferase reporter assays (in words) [1]: high activity
- transcription of latent HIV-1 in ex vivo infected primary CD4+ T cells (latent HIV-1 [7]): triggered HIV transcription
- ARID1A enrichment upon preincubation of lysates with soluble competitor (ARID1A): complete reduction

SMILES: CO[C@H]1CN(C)C(=O)c2cc(NC(=O)NC(C)C)ccc2OC[C@H](C)N(Cc2ccc(-c3ccccn3)cc2)C[C@@H]1C [BRD-K98645985]
- activity in the Bmi1 luciferase reporter assays (in words) [1]: high activity
- EC50 ([1]; read-out: EC50 in the luciferase assay, 24 h compound treatment, re-evaluation of hit): ~2.37 µM
- toxicity to ESCs (wild type ESCs): no toxicity
- toxicity to HepG2 cells (HepG2 cells): no toxicity
- fold decrease in Fgf4 [9]: 3.3 fold
- fold increase in Bmi1 [9]: 5 fold
- fold increase in Ring1 [9]: 2.6 fold
- latency reversal in J-Lat cells [10]: concentration dependent latency reversal
- toxicity to A549 cells (A549 cells): no toxicity
- transcription of latent HIV-1 in ex vivo infected primary CD4+ T cells (latent HIV-1 [7]): triggered HIV transcription
- toxicity to HEK293T cells (HEK293T cells): no toxicity

SMILES: CO[C@H]1CN(C)C(=O)c2cc(NC(=O)NC(C)C)ccc2OC[C@H](C)N(Cc2ccc(-c3cccnc3)cc2)C[C@@H]1C [BRD-K17257309]
- activity in the Bmi1 luciferase reporter assays (in words) [1]: moderate activity

Reference: publication PMC6404985 (Cell chemical biology, 2018)
